Laboratory results reported in the RNAGym collection of RNA variant scans (doi:10.1126/science.aae0568).
Variants at the floor of the assay were thinned out.

B1: tRNA (parent)
chain: GUUCCGUUGGCGUAAUGGUAACGCGUCUCCCUCCUAAGGAGAAGACUGCGGGUUCGAGUCCCGUACGGAACG

Variants of: B1
Assay: yeast fitness relative to wild type (ratio to wild type); higher = fitter; tRNA-Arg(CCU), competitive growth, 37 C, YPD
Procedure, shortened: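 Amplicons of the tRNA-Arg(CCU) gene were sequenced, 100-nucleotide paired-end, from the start population and from each end population of a pooled yeast competition. The competition, in six parallel replicates, lasted 24 hours in YPD at 37°C. Fitness relative to wild type was calculated from changes in genotype frequencies. Genotypes had to have ≥ 100 starting reads, and estimates < 0.5 were set to 0.5.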

Row | Variant | yeast fitness
1 | U2C G9C U13C G68C | ≤ 0.5
2 | U2C G9C U28C G50C A57C A69U | ≤ 0.5
3 | U2C G10A | 0.803
4 | U2C G10A C30U | 0.629
5 | U2C G10A C34G C46U G48C U54G | ≤ 0.5
6 | U2C G10A C46G G50A | ≤ 0.5
7 | U2C G10A C49A A65U | ≤ 0.5
8 | U2C G10A U54A | 0.554
9 | U2C G10C A14U G38C | ≤ 0.5
10 | U2C G10C A36C | 0.587
11 | U2C G10C A45C | ≤ 0.5
12 | U2C G10C C11U C34A A37C | 0.609
13 | U2C G10C C24A C31U A36C G48A | ≤ 0.5
14 | U2C G10C C31U A43G | 0.525
15 | U2C G10C G41A G50C | 0.585
16 | U2C G10C G51A C60U G67A | ≤ 0.5
17 | U2C G12A | 0.993
18 | U2C G12A A15G | ≤ 0.5
19 | U2C G12A A15G C62U | ≤ 0.5
20 | U2C G12A A15G C66U | 0.577
21 | U2C G12A A36U | ≤ 0.5

Row | Variant | yeast fitness
22 | U2C G12A G18C C33U C60A | ≤ 0.5
23 | U2C G12C A14G C29U | ≤ 0.5
24 | U2C G12C C34A A40C | ≤ 0.5
25 | U2C G12C C49U A65G | ≤ 0.5
26 | U2C G17A A37C A65G | 0.539
27 | U2C G17A U19C G50C G56C | ≤ 0.5
28 | U2C G17C G23A C49G | ≤ 0.5
29 | U2C G17C G23A G52A C61U | ≤ 0.5
30 | U2C G17C G23C G25C U35A A42U A70G | ≤ 0.5
31 | U2C G18A | 0.806
32 | U2C G18A C24A U28A U32C | ≤ 0.5
33 | U2C G18A C24A U28A U32C A57C G67U | ≤ 0.5
34 | U2C G18A C24U A42G G68A | ≤ 0.5
35 | U2C G18A C29A | ≤ 0.5
36 | U2C G18A U28C A42C | ≤ 0.5
37 | U2C G18C | 0.723
38 | U2C G18C C30U A57C U64C | ≤ 0.5
39 | U2C G18C C30U C61G | ≤ 0.5
40 | U2C G18C C55G C61G | 0.541
41 | U2C G18C G25C A40C G51A G56A C66G | ≤ 0.5
42 | U2C G18C G25C C30A G63C | ≤ 0.5

Row | Variant | yeast fitness
43 | U2C G23A C31G G58A | ≤ 0.5
44 | U2C G23A C33G U35G C60U C62G | ≤ 0.5
45 | U2C G23A C46U | 0.528
46 | U2C G23C | 0.651
47 | U2C G23C C27G A45G G52A C66A | 0.534
48 | U2C G23C C29A C49G A57U | ≤ 0.5
49 | U2C G23C C31G C33U A42G G50U G52C G58C | ≤ 0.5
50 | U2C G23C C33A G50C G58C A70G | ≤ 0.5
51 | U2C G25A | 0.943
52 | U2C G25A A42U A65C G67C | ≤ 0.5
53 | U2C G25A A69U | 0.711
54 | U2C G25C | 0.953
55 | U2C G25C A43U | 0.624
56 | U2C G25C A70G | 0.978
57 | U2C G25C C31U U32A | ≤ 0.5
58 | U2C G38A A70G | 0.541
59 | U2C G38A C55A | ≤ 0.5
60 | U2C G38A C60G | 0.558
61 | U2C G38A U47A C55G C61U | ≤ 0.5
62 | U2C G39A | 0.884
63 | U2C G41A C62U | 0.528

Row | Variant | yeast fitness
64 | U2C G48A A69C | 0.705
65 | U2C G48A C60A A70G | ≤ 0.5
66 | U2C G48A C66U | 0.681
67 | U2C G48A G63C | 0.953
68 | U2C G48A G67A | 0.633
69 | U2C G50A | 0.878
70 | U2C G50A G51A | 0.511
71 | U2C G50A G68C | 0.556
72 | U2C G50C G51A C55U | 0.582
73 | U2C G51A A69U | ≤ 0.5
74 | U2C G51A C62G C66U | ≤ 0.5
75 | U2C G52A | 0.75
76 | U2C G56A | 1.02
77 | U2C G58A | 0.893
78 | U2C G58A C62G | 0.597
79 | U2C G63C | 0.747
80 | U2C G63C C66U | ≤ 0.5
81 | U2C G63C G68C | 0.572
82 | U2C G67A | 0.911
83 | U2C G67A A70U | 0.67
84 | U2C G68A | 0.762
